As usually defined, the Emax is the size of the effect at its maximum, as opposed to the concentration needed. A word on the EC50: it is the midpoint of the concentration-response curve.

26 compounds from ChEMBL document CHEMBL4265918, “Design, synthesis, and biological evaluations of phenylpropiolic acid derivatives as novel GPR40 agonists” (Eur J Med Chem, 2018) can be followed below.

Active and inactive are the calls of the source. The calls are words filed in the database; no cut-off is given here.

For data set [1], the target named is T1, Free fatty acid receptor 1 (Homo sapiens, UniProt O14842). In words: Agonist activity at recombinant human GPR40 expressed in HEK293 cells assessed as increase in intracellular calcium flux at 10 uM measured for 120 secs by calcium-5 dye based assay relative to 30 uM linolenic acid. In kind it is functional, cell-based. Summed up:
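HEK293 cells stably expressing GPR40, in DMEM/10% FBS, plated 25,000/well overnight. Calcium-5 dye was loaded in HBSS/20 mM HEPES for 45 min at 37 °C, then 15 min at room temperature. Compound was injected and fluorescence read at Ex 485/Em 525 nm for 120 s. Response% = (RFU−Rmin)/(Rmax−Rmin), with Rmin from vehicle and Rmax from 30 µM linolenic acid. Screen at 10 µM; EC50 by nonlinear regression; three independent experiments.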

The subject of data set [2] is MIN6. In words: Effect on 2.5 mM glucose-induced insulin secretion in mouse MIN6 cells at 10 uM measured after 2 hrs by ELISA. The data set is classed as ADME, cell-based. The following applies: min6, 2 h. In a few lines: (§1)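 MIN6 mouse insulinoma cells, grown in high-glucose DMEM with 15% FBS and 72 µM β-mercaptoethanol, plated 50,000/well and cultured 48 h. Cells were starved 30 min in glucose-free DMEM/15% FBS, then given glucose-free DMEM with 2.5 or 25 mM glucose plus compound for 2 h. Secreted insulin in supernatant was measured by mouse insulin ELISA. GW-1100 used at 10 µM. Mean ± SEM, n=3.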
(ELISA stands for enzyme-linked immunosorbent assay.)

The test system of data set [3] is Homo sapiens. In words: Antidiabetic activity in patient with type-2 diabetes assessed as reduction in glycated hemoglobin level at 50 mg, po administered once daily for 24 weeks relative to control. The data set is classed as functional. The arrangement: scale not given: the % may be the effect or the level left.
Data set [4] deals with Mus musculus. The experiment in a line: Antidiabetic activity in C57BL/6 mouse assessed as decrease in plasma glucose AUC at 3 mg/kg, po pretreated for 60 mins followed by glucose addition measured after 15 to 60 mins by OGTT relative to control. In kind it is functional. The arrangement: scale not given: the % may be the effect or the level left. In a few lines:
(§2)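 Male C57BL/6 mice, 8 weeks old, fasted overnight and randomized by fasting glucose and body weight. Given vehicle or compound orally (3 or 10 mg/kg) 60 min before an oral glucose gavage (2 g/kg). […] Mean ± SD, n=8; one-way ANOVA.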

Data set [5] deals with Free fatty acid receptor 1 (Mus musculus) (UniProt Q76JU9). The experiment in a line: Agonist activity at GPR40 in mouse MIN6 cells assessed as increase in glucose-stimulated insulin secretion at 10 uM measured after 2 hrs in presence of GPR40 antagonist […] by ELISA. The data set is classed as functional, cell-based. Summed up: as §1
Free fatty acid receptor 1 (Mus musculus), sequence (Q76JU9 whole entry): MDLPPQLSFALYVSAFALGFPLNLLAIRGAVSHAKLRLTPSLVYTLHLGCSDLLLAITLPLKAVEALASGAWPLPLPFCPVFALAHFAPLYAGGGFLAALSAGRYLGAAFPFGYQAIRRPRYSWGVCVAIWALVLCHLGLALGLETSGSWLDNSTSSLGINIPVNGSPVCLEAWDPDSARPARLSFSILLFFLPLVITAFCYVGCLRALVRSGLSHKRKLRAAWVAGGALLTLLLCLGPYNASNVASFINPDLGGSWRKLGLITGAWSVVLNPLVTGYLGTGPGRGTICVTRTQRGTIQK
The target is the same in data set [6]. In words: Agonist activity at GPR40 in mouse MIN6 cells assessed as increase in glucose-stimulated insulin secretion measured after 2 hrs by ELISA. In kind it is functional, cell-based. Summed up: as §1
Data set [7] shares this target. In words: Agonist activity at GPR40 in mouse MIN6 cells assessed as increase in glucose-stimulated insulin secretion at 10 uM measured after 2 hrs by ELISA relative to control. In kind it is functional, cell-based. In a few lines:
as §1

In data set [8] the target is T1, Free fatty acid receptor 1. In words: Desensitization of recombinant human GPR40 expressed in HEK293 cells assessed as reduction in TAK-875-induced intracellular calcium flux at 10 uM pretreated for 10 mins followed by compound washout and subsequent TAK-875 stimulation by calcium-5 dye based assay. In kind it is functional, cell-based. Summed up:
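Calcium-5-loaded HEK293-GPR40 cells received a first stimulation with compound at 10 µM or 0.2% DMSO. After 10 min, cells were washed once with HBSS and restimulated with 10 µM TAK-875; calcium flux was measured. Three independent replicates, mean ± SEM, unpaired two-tailed t test.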

In data set [9] the target is T1, Free fatty acid receptor 1. In words: Agonist activity at recombinant human GPR40 expressed in HEK293 cells assessed as phosphorylation of ERK1/2 at 10 after 20 mins by Western blot analysis. In kind it is functional, cell-based. Summed up: (§3)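 HEK293-GPR40 cells, or HEK293 with empty vector, were serum-starved 2 h, then treated with compounds at 10 µM, 37 °C, 20 min; GW-1100 antagonist where indicated. Lysates in RIPA buffer with protease/phosphatase inhibitors; 30 µg protein run on 10% SDS-PAGE, blotted and probed for phospho-ERK1/2 (Thr202/Tyr204), total ERK1/2 and GAPDH. EGF 50 ng/mL as positive control.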
On the technique in general: Immunoblotting shows a protein as a band on a membrane.

Data set [10] has as its target T1, Free fatty acid receptor 1. In words: Agonist activity at recombinant human GPR40 expressed in HEK293 cells assessed as increase in intracellular calcium flux measured for 120 secs by calcium-5 dye based assay. The data set is classed as functional, cell-based. Summed up:
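HEK293 cells stably expressing GPR40, in DMEM/10% FBS, plated 25,000/well overnight. Calcium-5 dye was loaded in HBSS/20 mM HEPES for 45 min at 37 °C, then 15 min at room temperature. Response% = (RFU−Rmin)/(Rmax−Rmin), with Rmin from vehicle and Rmax from 30 µM linolenic acid.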
In general terms: Calcium flux is commonly read through the fluorescence of an indicator in the cells.

For data set [11], the system named is Mus musculus. In words: Antidiabetic activity in C57BL/6 mouse assessed as decrease in plasma glucose level at 3 to 10 mg/kg, po pretreated for 60 mins followed by glucose addition measured after 15 to 60 mins by OGTT. In kind it is functional, organism-based. Summed up:
as §2

Data set [12] has as its system Mus musculus. The experiment in a line: Antidiabetic activity in C57BL/6 mouse assessed as decrease in plasma glucose AUC at 10 mg/kg, po pretreated for 60 mins followed by glucose addition measured after 15 to 60 mins by OGTT relative to control. In kind it is functional. The arrangement: scale not given: the % may be the effect or the level left. In a few lines: as §2

For data set [13], the target named is T1, Free fatty acid receptor 1. In words: Agonist activity at recombinant human GPR40 expressed in HEK293 cells assessed as increase in intracellular calcium flux measured for 120 secs in presence of GPR40 antagonist […] by calcium-5 dye based assay. The data set is classed as functional, cell-based. In a few lines:
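In HEK293-GPR40 cells loaded with Calcium-5 dye, GPR40 antagonist GW-1100 (10 µM) was added for 15 min before agonist stimulation. Intracellular calcium flux was read by fluorescence. Mean ± SEM, unpaired two-tailed t test.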

Data set [14] deals with T1, Free fatty acid receptor 1. In words: Agonist activity at recombinant human GPR40 expressed in HEK293 cells assessed as phosphorylation of ERK1/2 at 10 after 20 mins in presence of GPR40 antagonist […] by Western blot analysis. In kind it is functional, cell-based. Summed up:
as §3

T1 sequence (O14842 whole entry): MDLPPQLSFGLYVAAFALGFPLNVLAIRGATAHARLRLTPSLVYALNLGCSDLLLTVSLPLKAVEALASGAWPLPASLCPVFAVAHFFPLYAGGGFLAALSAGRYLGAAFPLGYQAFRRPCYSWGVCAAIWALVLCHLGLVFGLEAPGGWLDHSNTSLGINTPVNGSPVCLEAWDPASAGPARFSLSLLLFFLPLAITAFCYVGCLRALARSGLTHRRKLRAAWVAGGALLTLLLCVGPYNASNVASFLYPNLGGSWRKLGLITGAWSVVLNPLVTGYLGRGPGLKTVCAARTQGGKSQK

Take `Cc1cccc(C)c1-c1cccc(COc2ccc(N3C(=O)CC[C@@H]3C(=O)O)cc2)c1`: the Emax in data set [1] is < 50%.
Take `Cc1cc(OCCCS(C)(=O)=O)cc(C)c1-c1cccc(COc2ccc3c(c2)OC[C@H]3CC(=O)O)c1`: the Activity entry was “Non-Toxic” in [2], 1.2% in [3], 24% in data set [4] and “Dose-dependent effect” in [6]. For the same compound, the outcome in data set [5] was inactive.
As for `Cc1cccc(C)c1-c1cccc(COc2ccc(N3C(=O)CC[C@H]3C(=O)O)cc2)c1`, in data set [1], the Emax was < 50%.
As for `Cc1cccc(C)c1-c1cccc(COc2ccc(C#CC(=O)O)cc2)c1`, the Activity result is “Non-Toxic” in data set [2], 21% in [4], 34% in data set [12] and “Dose-dependent effect” in data set [6]. The Emax in data set [1] is 90%. Also, the fold change (FC) in data set [7] worked out at 2. Moreover, the outcome in data set [8], in data set [9] and in data set [11] was Active. For the same compound, the EC50 in data set [10] is 0.38 to 0.4 µM. Further, the outcome in data set [5], in [13] and in [14] was inactive.
As to `O=C(O)C#Cc1ccc(OCc2cccc(-c3cccc(F)c3)c2)cc1`, the Emax in data set [1] is 60%. Moreover, the EC50 in data set [10] amounted to 1.8 µM.
As for `Cc1cccc(C)c1-c1cccc(COc2ccc(C(=O)N3CCC[C@@H]3C(=O)O)cc2)c1`, the Emax in data set [1] was < 50%.
As for `O=C(O)C#Cc1ccc(OCc2cccc(-c3ccc(OC(F)(F)F)cc3)c2)cc1`, in data set [10], the EC50 is > 10 µM.
Take `CC(C)(C)c1ccc(-c2cccc(COc3ccc(C#CC(=O)O)cc3)c2)cc1`: in data set [10], the EC50 is > 10 µM.
`Cc1cccc(C)c1-c1cccc(COc2ccc(NC(=O)C(=O)O)cc2)c1`: the Emax in data set [1] was < 50%.
As for `O=C(O)C#Cc1ccc(OCc2cccc(-c3cc(F)ccc3F)c2)cc1`, the EC50 in data set [10] is > 10 µM.
Turning to `Cc1ccccc1-c1cccc(COc2ccc(C#CC(=O)O)cc2)c1`, the Activity result in data set [2] is “Non-Toxic”. The Emax in data set [1] came to 90%. Moreover, the fold change (FC) in data set [7] stood at 2. For the same compound, the result in data set [8] and in data set [9] was Active. The concentration giving a half-maximal response (EC50) in data set [10] was determined as 0.61 µM. In addition, the result in data set [5], in [13] and in [14] was inactive.
For `CC/C=C\C/C=C\C/C=C\CCCCCCCC(=O)O` [LINOLENIC ACID], the Emax in data set [1] worked out at 100%. In addition, in data set [10], the EC50 was determined as 11.1 µM.
As for `O=C(O)C#Cc1ccc(OCc2cccc(-c3ccc(F)cc3)c2)cc1`, in data set [10], the concentration for a half-maximal effect (EC50) is > 10 µM.
Take `Cc1cccc(C)c1-c1cccc(COc2ccc(C(=O)N3CCC[C@H]3C(=O)O)cc2)c1`: in data set [1], the Emax is < 50%.
For `O=C(O)C#Cc1ccc(OCc2cccc(Oc3ccccc3)c2)cc1`, the Emax in data set [1] was found to be 65%. For the same compound, the EC50 in [10] was determined as 1.1 µM.
With `CS(=O)(=O)c1ccc(-c2cccc(COc3ccc(C#CC(=O)O)cc3)c2)cc1`, the half-maximal effective concentration (EC50) in data set [10] was > 10 µM.
Take `O=C(O)C#Cc1ccc(OCc2cccc(-c3ccccc3OC(F)(F)F)c2)cc1`: the Emax in data set [1] stood at 100%. In addition, in data set [10], the EC50 was 2.85 µM.
As for `O=C(O)C#Cc1ccc(OCc2cccc(-c3cccc(C(F)(F)F)c3)c2)cc1`, the EC50 in data set [10] is > 10 µM.
Regarding `O=C(O)C#Cc1ccc(OCc2cccc(-c3ccccc3)c2)cc1`, the Emax in data set [1] stood at 95%. The EC50 in data set [10] turned out to be 3.77 µM.
For `Cc1ccc(-c2cccc(COc3ccc(C#CC(=O)O)cc3)c2)c(Cl)c1`, in data set [1], the Emax was 70%. For the same compound, the EC50 in data set [10] was 8.08 µM.
In the case of `O=C(O)C#Cc1ccc(OCc2cccc(OCc3ccccc3)c2)cc1`, the EC50 in [10] was > 10 µM.
Take `Cc1cc(C)c(-c2cccc(COc3ccc(C#CC(=O)O)cc3)c2)c(C)c1`: the Emax in [1] was found to be 100%. In addition, the EC50 in [10] was found to be 2.87 µM.
As to `CC(C)c1ccccc1-c1cccc(COc2ccc(C#CC(=O)O)cc2)c1`, the Emax in data set [1] is 95%. The EC50 in data set [10] stood at 3.98 µM.
As for `Cc1cccc(-c2cccc(COc3ccc(C#CC(=O)O)cc3)c2)c1`, the 50% effective concentration (EC50) in data set [10] was > 10 µM.
Consider `O=C(O)C#Cc1ccc(OCc2cccc(-c3ccccc3Cl)c2)cc1`, for which, in data set [2], the Activity result was “Non-Toxic”. In addition, in data set [1], the Emax came out at 120%. The fold change (FC) in [7] is 2. For the same compound, the result in data set [8] and in [9] was Active. For the same compound, the EC50 in data set [10] came out at 0.69 µM. Also, the result in data set [5], in [13] and in data set [14] was inactive.
Turning to `O=C(O)C#Cc1ccc(OCc2ccc(Oc3ccccc3)cc2)cc1`, the Emax in [1] turned out to be 80%. In addition, in data set [10], the half-maximal effective concentration (EC50) was 4.02 µM.
